Source: PubChem BioAssay
Hits are enriched below; roughly 1.5% of the tested compounds scored in any of these assays.
EBI2 block: EBI2 receptor antagonists, beta-arrestin recruitment, primary screen, cell-based, luminescence, 7a,25-OHC stimulation, uHTS; G-protein coupled receptor 183 (Homo sapiens), P32249; 7a,25-OHC stimulated; inhibition, % at 5 µM; 360,000 tested, 0.81% active; AID 651636, 2012; in the data active means inhibition above about 38%;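 further: enzyme fragment complementation signal reports receptor beta-arrestin coupling in cells; 0% = agonist plus DMSO wells and 100% = wells without agonist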
Target sequence (P32249 whole entry, looked up, the tested form may be a part): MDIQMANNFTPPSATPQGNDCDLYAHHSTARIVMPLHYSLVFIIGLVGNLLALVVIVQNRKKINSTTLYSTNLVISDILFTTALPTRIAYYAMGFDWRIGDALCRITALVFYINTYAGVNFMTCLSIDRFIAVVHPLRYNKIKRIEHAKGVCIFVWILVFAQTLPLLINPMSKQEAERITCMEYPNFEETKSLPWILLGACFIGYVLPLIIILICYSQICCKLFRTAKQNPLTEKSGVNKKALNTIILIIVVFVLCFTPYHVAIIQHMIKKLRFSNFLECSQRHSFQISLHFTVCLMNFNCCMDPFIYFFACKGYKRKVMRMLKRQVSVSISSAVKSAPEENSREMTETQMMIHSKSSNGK
APJ ag: agonists of human apelin receptor APJ, primary screen, CHO-K1 cells, PathHunter beta-arrestin, luminescence. P35414. 0% DMSO wells, 100% apelin. 330,000 tested, 0.11% active. activation, % at 20 µM;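 active means activation more than six SD over the plate average, tested at 20 µM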;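 further: 0% = DMSO alone and 100% = apelin-13 at 10 nM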
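Test system: CHO-K1 APJ beta-arrestin complementation cell line | Compound: Single test compound dose, 20 µM final, 1% DMSO | Incubation: Compound 90 min 25 °C, reagent 1 h | Measured by: beta-gal luminescence | Read-out basis: APJ–arrestin association signal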
APJ antagonist: antagonists of human apelin receptor APJ, primary screen, CHO-K1 cells, beta-arrestin complementation, luminescence; P35414; inhibition, % at 20 µM; 330,000 tested, 0.32% active;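 active means inhibition above about 40% at 20 µM, limit read from the data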;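 further: cells challenged with 10 nM apelin-13 agonist together with compound; plate controls were apelin-13 plus DMSO wells for no effect and DMSO wells lacking apelin-13 for full effect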
CXCR6 inh: CXCR6 receptor inhibitors, primary screen, cell-based, beta-arrestin, luminescence, CHO-K1 PathHunter, 1536-well. C-X-C chemokine receptor type 6 (Homo sapiens), O00574. inhibition, % at 20 µM. 360,000 tested, 0.36% active; in the data active means inhibition above about 34%, passing the limit was not always enough;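 further: antagonist mode with CXCL16 agonist at 10 nM final; 0% = 10 nM CXCL16 with DMSO and 100% = unstimulated wells without agonist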
Target sequence (O00574 whole entry, looked up): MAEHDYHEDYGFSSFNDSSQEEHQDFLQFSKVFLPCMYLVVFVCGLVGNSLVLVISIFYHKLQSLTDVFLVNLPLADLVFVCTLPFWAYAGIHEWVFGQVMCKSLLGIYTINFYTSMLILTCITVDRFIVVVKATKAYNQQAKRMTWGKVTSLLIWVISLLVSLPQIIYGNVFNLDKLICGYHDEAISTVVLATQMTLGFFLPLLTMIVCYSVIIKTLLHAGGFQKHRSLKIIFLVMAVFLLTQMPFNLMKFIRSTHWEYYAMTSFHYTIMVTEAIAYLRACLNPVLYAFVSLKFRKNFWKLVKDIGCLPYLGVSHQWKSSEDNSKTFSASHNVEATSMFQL
CCR6 antagonist: CCR6 receptor antagonists, primary screen, cell-based, CHO-K1, luminescence, beta-arrestin, uHTS; C-C chemokine receptor type 6 (Homo sapiens), P51684; CHO-K1 CCR6 PathHunter beta-arrestin, CCL20-stimulated; inhibition, % at 20 µM; 340,000 tested, 0.49% active; AID 493098, 2011;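 active means compounds whose inhibition of the agonist-driven luminescence signal at 20 µM reaches about 50%, limit read from the data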;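 further: cells stimulated with CCL20 at 14 nM final; plate controls were DMSO with CCL20 for no effect and DMSO without agonist for full effect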
EBI2 conf: EBI2 antagonist hit retest, beta-arrestin, confirmation, cell-based, single concentration, luminescence, 7a,25-OHC stimulation; shares compounds with EBI2 block; 7a,25-OHC antagonism; inhibition, % at 5 µM; 2,400 tested, 29% active; AID 651997, 2013;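 active means inhibition of at least 50%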
EBI2 agonist: EBI2 agonist activity of antagonist hits, confirmation, counter-screen for EBI2 antagonist project, cell-based, single concentration, agonist mode, luminescence | 2,400 tested, under 10 active | shares compounds with EBI2 block | activation, % at 5 µM | EBI2-expressing cells, 60 min; 0% vehicle, 100% 7α,25-dihydroxycholesterol control;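 active means activation of at least 50%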
bGal counter: E. coli beta-galactosidase enzyme inhibition, confirmation, counter-screen for EBI2 antagonist project, biochemical, luminescence, single concentration; shares compounds with EBI2 block; purified beta-galactosidase, luminescent Galacton Star, 15 min; inhibition, % at 5 µM; 2,400 tested, 1% active; AID 652176, 2013;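 active means replicate-average signal at least 3 plate SD below neutral wells, shown as high inhibition, flagging enzyme-inhibiting false positives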;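 further: 0% = DMSO wells with enzyme and 100% = wells lacking enzyme; higher means stronger loss of beta-gal luminescence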
* marks the source's active call; other numbers are inactive results; / = no result given.

SMILES | EBI2 block | APJ ag | APJ antagonist | CXCR6 inh | CCR6 antagonist | EBI2 conf | EBI2 agonist | bGal counter
COc1ccc(-c2cc(-c3nnc(COC(=O)c4ccc(O)cc4)o3)c3ccccc3n2)cc1OC | 46* | -1 | -31 | 5 | -3 | 8 | 4 | 5
CCOc1ccccc1NC(=O)COC(=O)/C=C/c1cccs1 | 0 | -2 | 6 | 6 | 17 | / | / | /
COc1ccc(/C=C/C(=O)N2CCN(S(=O)(=O)/C=C/c3ccccc3)CC2)cc1OC | 89* | -2 | -6 | -14 | 3 | 73* | 0 | -20
Cc1ccc(C)c(S(=O)(=O)N2CCN(C(=O)CCNS(=O)(=O)c3ccc(C)c(C)c3)CC2)c1 | 7 | -1 | 15 | -3 | -10 | / | / | /
O=C(COc1ccc2cc(Br)ccc2c1)N1CCOCC1 | 62* | 1 | 4 | -4 | -2 | 36 | 1 | 4
C=CCN1C(=O)CS/C1=N/c1nccs1 | -1 | -1 | 20 | -2 | -11 | / | / | /
COc1ccccc1N1CCN(C(=O)COc2ccc(Cl)cc2)CC1 | 81* | 7 | 17 | -1 | 0 | 52* | 1 | 4
CCc1cccc2c1NC(=O)C21N2CCCC2C(C(=O)c2ccc3ccccc3c2)C12C(=O)Nc1ccccc12 (stereo unspecified) | 55* | -4 | -4 | 4 | 1 | 23 | 0 | 9
COc1cccc(C(=O)Nc2cc(NC(=O)c3cccs3)ccc2C)c1OC | -1 | -1 | -7 | 4 | 14 | / | / | /
CC(C)c1ccc2oc(-c3ccc(N)cc3)nc2c1 | 52* | -2 | -14 | -11 | -7 | 57* | 0 | -1
O=C(c1ccccc1)N1CCN(C(=O)c2cc3ccccc3o2)CC1 | 70* | -5 | -1 | 0 | 4 | 55* | 2 | 9
CN(C)c1ncnc2c1ncn2[C@H]1CN(Cc2ccco2)C[C@@H](CO)O1 | -1 | / | / | 1 | / | / | / | /
O=C(CSc1nc(Nc2ccccc2)nc(N2CCOCC2)n1)Nc1ccccc1Cl | 18 | 0 | -14 | -3 | 9 | / | / | /
NS(=O)(=O)c1ccc(N/N=C/c2ccc(O)c(O)c2O)c([N+](=O)[O-])c1 | -7 | / | / | 10 | 33 | / | / | /
COc1ccc(-n2nc(C(=O)NCC(=O)N3CCC(C)CC3)c3ccccc3c2=O)c(OC)c1 | -10 | 0 | 11 | -2 | -7 | / | / | /
C/C(=N\NC(=S)NCCc1ccccc1)c1ccc(O)cc1O | 6 | 7 | -5 | 0 | 9 | / | / | /
Cc1noc(C)c1S(=O)(=O)NC(=O)C1(C)CCN1C(=O)C1(c2ccc(Cl)cc2)CCC1 (stereo unspecified) | -4 | / | / | -5 | / | / | / | /
CCN(CC)c1ccc(N=C2C(=O)Nc3ccccc32)cc1 | -1 | -2 | 6 | 25 | 26 | / | / | /
Cc1ccccc1OCC(=O)N/N=C/c1cc2ccccc2nc1Cl | 30 | 5 | -9 | -17 | 10 | / | / | /
CCN1CCN(C(=O)c2cc3ccc(OC)cc3[nH]2)CC1 | 24 | -2 | 7 | 1 | 1 | / | / | /
CC(=O)c1ccc(S(=O)(=O)N2CCN(CCOc3ccc(Br)cc3)CC2)cc1 | 90* | -1 | 5 | -7 | 10 | 58* | 2 | 5
O=C(Cn1c(C(=O)c2ccccc2)nc2ccccc21)c1ccc(Cl)cc1 | -11 | / | / | 11 | 20 | / | / | /
CCN(CC)C(=O)Cn1cc(S(=O)(=O)CC(=O)Nc2ccc(C(N)=O)cc2)c2ccccc21 | -5 | 1 | 19 | 2 | -8 | / | / | /
COc1ccc([C@H]2CC(=O)C=C(c3ccccc3)C2)cc1 | 41* | -4 | 2 | 3 | 13 | 32 | -2 | -1
COc1ccc(-n2c(Cc3cccn3C)nnc2SCC(=O)Nc2cccc(C)c2C)cc1 | 49* | -3 | 7 | 5 | 5 | 25 | -2 | -8
SMILES | EBI2 block | APJ ag | APJ antagonist | CXCR6 inh | CCR6 antagonist | EBI2 conf | EBI2 agonist | bGal counter
CCN1/C(=C\C(=S)Nc2ccccc2)Sc2ccccc21 | 11 | -3 | 19 | 1 | 18 | / | / | /
CNc1ccc(C(=O)N2CCN(S(=O)(=O)c3ccc4c(c3)OCCCO4)CC2)cc1[N+](=O)[O-] | 47* | -3 | 30 | 7 | 17 | 29 | 1 | 8
Cc1ccc(OCC(=O)Nc2ccc(N3CCN(C(=O)c4ccc(C)cc4)CC3)cc2)cc1 | 57* | 6 | -14 | -1 | 12 | 15 | 1 | 0
Cc1cc(C(=O)NNc2ccc(Cl)cc2)no1 | 13 | -6 | 24 | 8 | 18 | / | / | /
O=C1C=C(c2ccc3[nH]ccc3c2)C[C@@H](c2ccc(F)cc2)C1 | 52* | -3 | 16 | 0 | 13 | 62* | 0 | 11
Cc1ccc(OCC(=O)N2CCN(c3nnc(-c4ccccc4)c4ccccc34)CC2)cc1 | 90* | -5 | 3 | 11 | 27 | 86* | 0 | 9
COc1ccc(Br)cc1CN(C)C(C)C(=O)Nc1cc([N+](=O)[O-])ccc1OC (stereo unspecified) | 40* | -5 | 4 | 7 | 7 | 13 | 1 | 0
O=C1NC(=Nc2ccccc2)S/C1=C\c1cccnc1 | 45* | -5 | 16 | -5 | -2 | 51* | -1 | -6
CN1C(=O)C(O)(CC(=O)c2ccccn2)c2cc(Br)ccc21 (stereo unspecified) | 36* | -2 | 24 | 9 | 38 | 29 | -2 | -8
COc1ccc(N2CSC3=C(C#N)C(c4cc(OC)ccc4OC)CC(=O)N3C2)c(OC)c1 (stereo unspecified) | -3 | 20 | -15 | -12 | 14 | / | / | /
O=C(c1cc(-c2ccccc2)n[nH]1)N1CCN(S(=O)(=O)c2ccccc2)CC1 | 59* | -2 | 13 | 8 | -17 | 23 | 0 | -15
